High-throughput results deposited in PubChem BioAssay by several laboratories.
NTR1 ag = agonists of human neurotensin receptor NTR1; NTR1-U2OS beta-arrestin-GFP spot imaging, agonist mode; activation, % at 20 µM; actives 0.17% (n = 330,000);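 active = activation at or above 40% of the spot to cytoplasm intensity ratio, with at least 20 cells analyzed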
TLR9-MyD88 block = TLR9-MyD88 interaction inhibition; CHO BLA complementation TLR9-MyD88, CCF4 FRET ratio; actives 0.21% (n = 340,000); inhibition, % at 4.98 µM;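 active = inhibition above the mean over all tested compounds plus 3 SD, cut at about 21% in these data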
MC4R ag barr = agonists of human melanocortin 4 receptor (MC4R) beta-arrestin. U2OS MC4R beta-arrestin complementation, luminescence; percent of melanotan II response, DMSO zero. activation, % at 8.9 µM. AID 540308. P32245. actives 0.98% (n = 360,000);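 active = activation above a per-plate cutoff, the mean activation of sample wells on that plate plus 3 SD, cut at about 8% in these data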
NOD2 RIPK2 PPI = NOD2-RIPK2 protein interaction inhibition; O43353; CHO BLA complementation NOD2-RIPK2, CCF4 ratio; inhibition, % at 4.98 µM; actives 0.38% (n = 360,000); AID 624267; in the data active = inhibition above about 21%
Target sequence (O43353 whole entry, looked up): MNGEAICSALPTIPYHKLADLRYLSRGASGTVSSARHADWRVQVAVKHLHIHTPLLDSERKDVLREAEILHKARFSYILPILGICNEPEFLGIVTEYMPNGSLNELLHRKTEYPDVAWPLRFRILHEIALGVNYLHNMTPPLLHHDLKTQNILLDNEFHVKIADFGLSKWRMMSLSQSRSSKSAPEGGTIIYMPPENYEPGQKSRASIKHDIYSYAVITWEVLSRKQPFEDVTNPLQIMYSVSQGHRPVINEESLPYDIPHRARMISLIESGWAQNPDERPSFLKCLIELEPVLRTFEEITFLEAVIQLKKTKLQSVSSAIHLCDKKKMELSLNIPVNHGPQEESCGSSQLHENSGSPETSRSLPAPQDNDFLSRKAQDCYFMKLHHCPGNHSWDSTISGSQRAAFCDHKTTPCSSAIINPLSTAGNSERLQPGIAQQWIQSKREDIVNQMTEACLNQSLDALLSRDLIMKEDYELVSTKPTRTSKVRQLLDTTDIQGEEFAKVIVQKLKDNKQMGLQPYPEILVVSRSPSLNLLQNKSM
MC4R antag cAMP = blocks human MC4R cAMP signaling. MC4R-expressing cells, MTII-stimulated cAMP, LANCE TR-FRET. AID 540295. actives 0.48% (n = 360,000). inhibition, % at 6.5 µM;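 active = inhibition above its plate's cutoff, the mean of tested wells on that plate plus 3 SD, cut at about 29% in these data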
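Assay system: U2OS cells stably expressing human melanocortin 4 receptor (MC4R) / Dosing: 6.5 µM / Timing: compound 30 min, challenge 1 h, detection 1 h / Measured by: Eu-cAMP/anti-cAMP TR-FRET, emission 671 nm / Replicates: singlicate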
TLR4-MyD88 BLA = inhibitors of human TLR4-MyD88 binding; O00206+Q99836; HeLa CL3-4 TLR4/MyD88 BLA complementation, FRET ratio; inhibition, % at 8.4 µM; actives 0.18% (n = 200,000); AID 861; in the data active = inhibition above about 25%
MC4R barr ag = human MC4R beta-arrestin agonism confirmation. activation, % at 8.9 µM. shares compounds with MC4R ag barr. AID 602192. U2OS MC4R beta-arrestin recruitment, luminescence; scaled DMSO 0%, Melanotan II 100%. actives 31% (n = 2,400);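 active = mean activation across replicates above the hit cutoff set in the earlier primary screen, cut at about 8% in these data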
MOR-DOR barr ag = OPRM1-OPRD1 heterodimer agonism counter-screen | shares compounds with MC4R ag barr | U2OS PathHunter beta-arrestin, beta-gal luminescence; percent of deltorphin B response, DMSO zero | activation, % at 9.2 µM | actives 5.8% (n = 2,400);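 active = mean activation across replicates exceeds the hit threshold derived in the earlier primary screen, cut at about 18% in these data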
NOD2-RIPK2 conf = NOD2-RIPK2 interaction inhibition confirmed; shares compounds with NOD2 RIPK2 PPI; CHO cells, NOD2-RIPK2 BLA complementation, CCF4 FRET; inhibition, % at 4.98 µM; actives 70% (n = 1,200); AID 624370;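 active = mean inhibition across replicates above a set limit taken from the earlier primary screen, cut at about 21% in these data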
NOD2 BLA counter = hits BLA reporter in NOD2-RIPK2 inhibitor counterscreen; shares compounds with NOD2 RIPK2 PPI; actives 57% (n = 1,200); inhibition, % at 4.98 µM; CHO BLA reporter, CCF4 FRET ratio;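 active = mean inhibition above the low-control mean inhibition plus three low-control SD, cut at about 11% in these data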
Large screens that a line does not name were inactive (follow-up assays come after a bar, where shown). Most compounds without a hit are left out; they make up all but 1.9% or so of the library.

COc1ccc(-c2cc(NC(C)=O)c3ncc(-c4ccccc4)n3c2)cc1OC	none (no result: NTR1 ag, TLR9-MyD88 block, TLR4-MyD88 BLA)
NC1=NC(c2ccccc2)CC(=O)N1 (stereo not drawn)	none (no result: NTR1 ag, TLR4-MyD88 BLA)
CC(C)(CNC(=O)CNC(=O)c1ccc(Cl)cc1Cl)N1CCOCC1	none (no result: TLR4-MyD88 BLA)
Cc1ccc(C(=O)Nc2oc(-c3ccccc3)cc2C#N)cc1	MC4R ag barr 12 | MC4R barr ag inactive | MOR-DOR barr ag inactive
O=C(CN1CCN(Cc2ccc(F)cc2)CC1)Nc1nc2ccccc2s1	none (no result: TLR4-MyD88 BLA)
COc1ccc(OC)c(NC(=O)c2cc(-c3cc(C)cc(C)c3O)n[nH]2)c1	MC4R ag barr 20 (no result: TLR4-MyD88 BLA) | MC4R barr ag inactive | MOR-DOR barr ag inactive
COc1cc(/C=C/[N+](=O)[O-])ccc1OC(=O)/C=C/c1ccc(F)cc1	NOD2 RIPK2 PPI 38 (no result: TLR4-MyD88 BLA) | NOD2-RIPK2 conf 56 | NOD2 BLA counter inactive
CCCNC(=O)C[C@@H]1CC[C@H]2NC[C@H](O)COC[C@@H]2O1	none (no result: NTR1 ag, TLR9-MyD88 block, MC4R ag barr, MC4R antag cAMP, TLR4-MyD88 BLA)
COc1ccc(OC)c(NC(=O)c2cc(-c3cc(C)c(C)cc3O)n[nH]2)c1	none (no result: TLR4-MyD88 BLA)
Cc1nn(-c2ccccc2)c(Cl)c1/C=N/NC(=O)CCNc1n[nH]c(=O)[nH]c1=O	none (no result: TLR9-MyD88 block, MC4R ag barr, NOD2 RIPK2 PPI, MC4R antag cAMP, TLR4-MyD88 BLA)
NC(CCc1ccccc1)c1csc(Nc2nncc3ccccc23)n1 (stereo not drawn)	MC4R ag barr 16, NOD2 RIPK2 PPI 24 (no result: NTR1 ag, TLR9-MyD88 block, TLR4-MyD88 BLA) | MC4R barr ag 12 | MOR-DOR barr ag inactive | NOD2-RIPK2 conf inactive | NOD2 BLA counter inactive
COc1cccc(C(=O)Nc2ccc(NC(=O)c3ccco3)c(Cl)c2)c1	none
Cc1ccc(NC(=O)C2CCN(S(=O)(=O)c3ccc(Cl)c(C(F)(F)F)c3)CC2)nc1	MC4R ag barr 9.9 (no result: TLR4-MyD88 BLA) | MC4R barr ag inactive | MOR-DOR barr ag inactive
Cc1cccc(-c2cc(NC=O)c3ncc(-c4cccc(C(=O)N(C)C)c4)n3c2)c1	none (no result: NTR1 ag, TLR9-MyD88 block, TLR4-MyD88 BLA)
O=C(/C=C1\C(=O)Nc2ccccc21)/C=C1\C(=O)Nc2ccccc21	NOD2 RIPK2 PPI 25 (no result: NTR1 ag, TLR4-MyD88 BLA) | NOD2-RIPK2 conf 74 | NOD2 BLA counter 16
O=S(=O)(c1ccc2nc(-c3ccccc3)[nH]c2c1)N1CCN(c2ccc(Cl)cc2)CC1	MC4R ag barr 11 | MC4R barr ag inactive | MOR-DOR barr ag inactive
Cc1ccc(NC(=O)c2ccc(NCCc3ccccc3)c([N+](=O)[O-])c2)cc1F	none
CC(Oc1ccccc1)C(=O)N1CCC2(CC1)Oc1ccc(Cl)cc1C(=O)C21CC(c2ccccc2)=NO1 (stereo not drawn)	none (no result: TLR9-MyD88 block, MC4R ag barr, NOD2 RIPK2 PPI, MC4R antag cAMP, TLR4-MyD88 BLA)
COc1cccc(CNC(=O)c2ccc(Cl)c(S(=O)(=O)N3CCOCC3)c2)c1	none (no result: TLR4-MyD88 BLA)
CC(NCc1ccc(OCc2ccc(Cl)cc2)cc1)C(O)c1ccccc1 (stereo not drawn)	MC4R ag barr 16, NOD2 RIPK2 PPI 23 | MC4R barr ag 26 | MOR-DOR barr ag inactive | NOD2-RIPK2 conf inactive | NOD2 BLA counter inactive
O=C1OCCN1C(=O)[C@H]1[C@H](c2ccccc2)C(c2cccc(Cl)c2)=NN1c1ccccc1	NOD2 RIPK2 PPI 27 (no result: TLR4-MyD88 BLA) | NOD2-RIPK2 conf inactive | NOD2 BLA counter 38
NC(=O)c1c(NC(=O)c2ccccc2)sc2c1CCN(Cc1ccccc1)C2	MC4R ag barr 12 (no result: TLR4-MyD88 BLA) | MC4R barr ag inactive | MOR-DOR barr ag inactive
COc1ccc(NC(=O)COC(=O)C2CCC(C(C)(C)C)CC2)c([N+](=O)[O-])c1 (stereo not drawn)	none
C/C(=N\NC(=S)NC(C)C)c1ccc(-n2ccnc2)cc1	none
